Results reported in ChEMBL document CHEMBL1137781, “Synthesis and preclinical evaluation of novel PET probes for P-glycoprotein function and expression” (J Med Chem, 2009).

Columns and labels:
[1] = tested on: Hippocampus; experiment: Biodistribution in Wistar rat hippocampus at 11+/-2 MBq, iv after 80 mins; type: ADME, organism-based; conditions: in vivo
Procedure, shortened: (§1)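 Male Wistar rats (12 h light/dark, chow ad libitum) were fitted with a femoral arterial cannula under isoflurane. They were pretreated via tail vein with saline, cyclosporin A (50 mg/kg), or nonradioactive tracer compound (15 mg/kg; 10 mg/mL in saline with 35% ethanol). The 11C tracer was then given via penile vein, followed by 76 min microPET. Animals were then terminated; excised tissues were weighed and gamma-counted with decay correction. Values are SUVs (tissue MBq/g × body weight g / injected MBq).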

[2] = Biodistribution in Wistar rat medulla at 11+/-2 MBq, iv after 80 mins; type: ADME, organism-based, Medulla of organ; conditions: in vivo; procedure, shortened: as §1
[3] = Biodistribution in Wistar rat fat at 11+/-2 MBq, iv after 80 mins; type: ADME, organism-based, Adipose tissue; conditions: in vivo; procedure, shortened: as §1
[4] = tested on: Liver; experiment: Biodistribution in Wistar rat liver at 11+/-2 MBq, iv after 80 mins; type: ADME, organism-based; conditions: in vivo; procedure, shortened: as §1
[5] = tested on: Lung; experiment: Biodistribution in Wistar rat lung at 11+/-2 MBq, iv after 80 mins; type: ADME, organism-based; conditions: in vivo; procedure, shortened: as §1
[6] = tested on: Muscle tissue; experiment: Biodistribution in Wistar rat muscle at 11+/-2 MBq, iv after 80 mins; type: ADME, organism-based; conditions: in vivo; procedure, shortened: as §1
[7] = tested on: Pancreas; experiment: Biodistribution in Wistar rat pancreas at 11+/-2 MBq, iv after 80 mins; type: ADME, organism-based; conditions: in vivo; procedure, shortened: as §1
[8] = tested on: Plasma; experiment: Biodistribution in Wistar rat plasma at 11+/-2 MBq, iv after 80 mins; type: ADME, organism-based; conditions: in vivo
Procedure, shortened: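 Male Wistar rats under isoflurane with saline pretreatment via tail vein. Carbon-11 tracer (8–15 MBq, saline-diluted) was given via the penile vein. After the 76 min microPET list-mode scan, the anesthetized animals were killed and blood collected. Plasma was separated by centrifugation (5 min, 1000g), weighed, and gamma-counted with decay correction. Results are given as SUV (tissue MBq/g × body weight/injected dose).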

[9] = Biodistribution in Wistar rat trachea at 11+/-2 MBq, iv after 80 mins; type: ADME, organism-based; conditions: in vivo
[10] = tested on: Cerebellum; experiment: Biodistribution in 15 mg/kg unlabeled 6,7-dimethoxy-2-(3-(5-methoxy-3,4-dihydronaphthalen-1(2H)-ylidene)propyl)-1,2,3,4-tetrahydroisoquinoline pretreated Wistar rat cerebellum at 13+/-2 MBq, iv after 80 mins; type: ADME, organism-based; design: dose 15 mg/kg, route intravenous; conditions: in vivo
Procedure, shortened: (§2)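 Male Wistar rats given saline or unlabeled compound via tail vein: 15 mg/kg, dissolved at 10 mg/mL in saline with 35% ethanol. [11C] tracer (8-15 MBq) then given via penile vein. After microPET scanning the anesthetized rats were killed. Tissues were excised and weighed, and blood was spun for plasma and cell fraction. γ counting with decay correction. Results as SUV (tissue MBq/g × body weight/injected dose).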

[11] = Biodistribution in 15 mg/kg unlabeled 6,7-dimethoxy-2-(3-(5-methoxy-3,4-dihydronaphthalen-1(2H)-ylidene)propyl)-1,2,3,4-tetrahydroisoquinoline pretreated Wistar rat cingulate cortex at 13+/-2 MBq, iv after 80 mins; type: ADME, organism-based; design: dose 15 mg/kg, route intravenous; conditions: in vivo; procedure, shortened: as §2
[12] = Biodistribution in 15 mg/kg unlabeled 6,7-dimethoxy-2-(3-(5-methoxy-3,4-dihydronaphthalen-1(2H)-ylidene)propyl)-1,2,3,4-tetrahydroisoquinoline pretreated Wistar rat entorhinal cortex at 13+/-2 MBq, iv after 80 mins; type: ADME, organism-based; design: dose 15 mg/kg, route intravenous; conditions: in vivo; procedure, shortened: as §2
[13] = Biodistribution in 15 mg/kg unlabeled 6,7-dimethoxy-2-(3-(5-methoxy-3,4-dihydronaphthalen-1(2H)-ylidene)propyl)-1,2,3,4-tetrahydroisoquinoline pretreated Wistar rat medulla at 13+/-2 MBq, iv after 80 mins; type: ADME, organism-based, Medulla of organ; design: dose 15 mg/kg, route intravenous; conditions: in vivo; procedure, shortened: as §2
[14] = Biodistribution in 15 mg/kg unlabeled 6,7-dimethoxy-2-(3-(5-methoxy-3,4-dihydronaphthalen-1(2H)-ylidene)propyl)-1,2,3,4-tetrahydroisoquinoline pretreated Wistar rat parietal/temporal/occipital cortex at 13+/-2 MBq, iv after 80 mins; type: ADME, organism-based; design: dose 15 mg/kg, route intravenous; conditions: in vivo; procedure, shortened: as §2
[15] = tested on: Pons; experiment: Biodistribution in 15 mg/kg unlabeled 6,7-dimethoxy-2-(3-(5-methoxy-3,4-dihydronaphthalen-1(2H)-ylidene)propyl)-1,2,3,4-tetrahydroisoquinoline pretreated Wistar rat pons at 13+/-2 MBq, iv after 80 mins; type: ADME, organism-based; design: dose 15 mg/kg, route intravenous; conditions: in vivo; procedure, shortened: as §2
[16] = tested on: Striatum; experiment: Biodistribution in 15 mg/kg unlabeled 6,7-dimethoxy-2-(3-(5-methoxy-3,4-dihydronaphthalen-1(2H)-ylidene)propyl)-1,2,3,4-tetrahydroisoquinoline pretreated Wistar rat striatum at 13+/-2 MBq, iv after 80 mins; type: ADME, organism-based; design: dose 15 mg/kg, route intravenous; conditions: in vivo; procedure, shortened: as §2
[17] = tested on: Bone; experiment: Biodistribution in 15 mg/kg unlabeled 6,7-dimethoxy-2-(3-(5-methoxy-3,4-dihydronaphthalen-1(2H)-ylidene)propyl)-1,2,3,4-tetrahydroisoquinoline pretreated Wistar rat bone at 13+/-2 MBq, iv after 80 mins; type: ADME, organism-based, Bone element; design: dose 15 mg/kg, route intravenous; conditions: in vivo; procedure, shortened: as §2
[18] = tested on: Duodenum; experiment: Biodistribution in 15 mg/kg unlabeled 6,7-dimethoxy-2-(3-(5-methoxy-3,4-dihydronaphthalen-1(2H)-ylidene)propyl)-1,2,3,4-tetrahydroisoquinoline pretreated Wistar rat duodenum at 13+/-2 MBq, iv after 80 mins; type: ADME, organism-based; design: dose 15 mg/kg, route intravenous; conditions: in vivo; procedure, shortened: as §2
[19] = Biodistribution in 15 mg/kg unlabeled 6,7-dimethoxy-2-(3-(5-methoxy-3,4-dihydronaphthalen-1(2H)-ylidene)propyl)-1,2,3,4-tetrahydroisoquinoline pretreated Wistar rat fat at 13+/-2 MBq, iv after 80 mins; type: ADME, organism-based, Adipose tissue; design: dose 15 mg/kg, route intravenous; conditions: in vivo; procedure, shortened: as §2
[20] = tested on: Ileum; experiment: Biodistribution in 15 mg/kg unlabeled 6,7-dimethoxy-2-(3-(5-methoxy-3,4-dihydronaphthalen-1(2H)-ylidene)propyl)-1,2,3,4-tetrahydroisoquinoline pretreated Wistar rat ileum at 13+/-2 MBq, iv after 80 mins; type: ADME, organism-based; design: dose 15 mg/kg, route intravenous; conditions: in vivo; procedure, shortened: as §2
[21] = tested on: Lung; experiment: Biodistribution in 15 mg/kg unlabeled 6,7-dimethoxy-2-(3-(5-methoxy-3,4-dihydronaphthalen-1(2H)-ylidene)propyl)-1,2,3,4-tetrahydroisoquinoline pretreated Wistar rat lung at 13+/-2 MBq, iv after 80 mins; type: ADME, organism-based; design: dose 15 mg/kg, route intravenous; conditions: in vivo; procedure, shortened: as §2
[22] = tested on: Muscle tissue; experiment: Biodistribution in 15 mg/kg unlabeled 6,7-dimethoxy-2-(3-(5-methoxy-3,4-dihydronaphthalen-1(2H)-ylidene)propyl)-1,2,3,4-tetrahydroisoquinoline pretreated Wistar rat muscle at 13+/-2 MBq, iv after 80 mins; type: ADME, organism-based; design: dose 15 mg/kg, route intravenous; conditions: in vivo; procedure, shortened: as §2
[23] = Biodistribution in 15 mg/kg unlabeled 6,7-dimethoxy-2-(3-(5-methoxy-3,4-dihydronaphthalen-1(2H)-ylidene)propyl)-1,2,3,4-tetrahydroisoquinoline pretreated Wistar rat red blood cells at 13+/-2 MBq, iv after 80 mins; type: ADME, organism-based, Erythrocyte; design: dose 15 mg/kg, route intravenous; conditions: in vivo; procedure, shortened: as §2
[24] = tested on: Spleen; experiment: Biodistribution in 15 mg/kg unlabeled 6,7-dimethoxy-2-(3-(5-methoxy-3,4-dihydronaphthalen-1(2H)-ylidene)propyl)-1,2,3,4-tetrahydroisoquinoline pretreated Wistar rat spleen at 13+/-2 MBq, iv after 80 mins; type: ADME, organism-based; design: dose 15 mg/kg, route intravenous; conditions: in vivo; procedure, shortened: as §2
[25] = Biodistribution in 15 mg/kg unlabeled 6,7-dimethoxy-2-(3-(5-methoxy-3,4-dihydronaphthalen-1(2H)-ylidene)propyl)-1,2,3,4-tetrahydroisoquinoline pretreated Wistar rat trachea at 13+/-2 MBq, iv after 80 mins; type: ADME, organism-based; design: dose 15 mg/kg, route intravenous; conditions: in vivo; procedure, shortened: as §2
[26] = tested on: Brain; experiment: Biodistribution in Wistar rat brain at 11+/-2 MBq, iv after 56 mins; type: ADME, organism-based; conditions: in vivo
[27] = tested on: Plasma; experiment: Biodistribution in Wistar rat plasma at 11+/-2 MBq, iv after 60 mins; type: ADME, organism-based; conditions: in vivo, 1 h
Procedure, shortened: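 Male Wistar rats under isoflurane with a femoral arterial cannula; saline pretreatment via tail vein. Carbon-11 tracer (8–15 MBq, diluted in saline) injected into the penile vein during microPET. 14 arterial samples were drawn from 15 s to 60 min, plasma was separated by centrifugation, and radioactivity was gamma-counted. Results are given as SUV (tissue MBq/g × body weight/injected dose).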

[28] = tested on: Cerebellum; experiment: Biodistribution in Wistar rat cerebellum at 11+/-2 MBq, iv after 80 mins; type: ADME, organism-based; conditions: in vivo

- SUV [1]: 0.45
- SUV [2]: 0.46
- SUV [3]: 0.35
- SUV [4]: 1.75
- SUV [5]: 1.34
- SUV [6]: 0.52
- SUV [7]: 4.02
- SUV [8]: 0.49
- SUV [9]: 1.25
- SUV [10]: 0.4
- SUV [11]: 0.31
- SUV [12]: 0.49
- SUV [13]: 0.46
- SUV [14]: 0.43
- SUV [15]: 0.5
- SUV [16]: 0.4
- SUV [17]: 0.81
- SUV [18]: 1.01
- SUV [19]: 0.36
- SUV [20]: 0.91
- SUV [21]: 2.13
- SUV [22]: 0.45
- SUV [23]: 0.3
- SUV [24]: 1.72
- SUV [25]: 0.82
- SUV [26]: 0.88
- SUV [27]: 0.49
- SUV [28]: 0.79
SMILES: COc1cc2c(cc1OC)CN(CC/C=C1\CCCc3c(O[11CH3])cccc31)CC2
